In ChEMBL document CHEMBL1144710, “epigenetic multiple ligands: mixed histone/protein methyltransferase, acetyltransferase, and class III deacetylase (sirtuin) inhibitors” (J Med Chem, 2008):
Activity calls are given as the source filed them. Unless noted, the rule behind the calls is not given here.

How the values were obtained:
U-937 [1] = test: Induction of cell cycle arrest in human U937 cells at 25 uM after 30 hrs; format: functional, cell-based
In short: (§1)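 U937 cells in RPMI with 10% fetal calf serum, HEPES and glutamine, kept at 200000 cells/mL; treated at 25 µM for 30 h, then the distribution across cell cycle phases was analysed.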

U-937 [2] = test: Induction of apoptosis in human U937 cells at 25 uM after 30 hrs; format: functional
In short: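 Apoptosis read as caspase 3 activation by FACS, in U937 cells (RPMI, 10% fetal calf serum, 200000 cells/mL) exposed to 25 µM for 30 h.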

U-937 [3] = test: Induction of granulocytic differentiation in human U937 cells assessed as CD11c expression at 5 uM after 30 hrs; format: functional
In short: (§2)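 U937 cells treated for 30 h, then stained with PE-conjugated CD11c (PE mouse IgG1 as control) for 30 min at 4 °C in the dark and resuspended in PBS with PI (0.25 µg/mL). Read-out is percent CD11c-positive/PI-negative cells, with dead PI-positive cells excluded. Coloured compounds limited the top dose to 5 µM or lower.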

U-937 [4] = test: Induction of granulocytic differentiation in human U937 cells assessed as CD11c expression at 25 uM after 30 hrs; format: functional; in short: as §2
U-937 [5] = test: Cell cycle arrest in human U937 cells assessed as accumulation at G1/G2 phase at 25 uM after 30 hrs; format: functional, cell-based; in short: as §1
U-937 [6] = test: Induction of granulocytic differentiation in human U937 cells assessed as CD11c expression at 1 uM after 30 hrs; format: functional; in short: as §2
RmtA = RmtA (Emericella nidulans, UniProt Q5VLE3); test: Inhibition of Aspergillus nidulans RmtA
RmtA, sequence (Q5VLE3 whole entry, the tested form may be a part): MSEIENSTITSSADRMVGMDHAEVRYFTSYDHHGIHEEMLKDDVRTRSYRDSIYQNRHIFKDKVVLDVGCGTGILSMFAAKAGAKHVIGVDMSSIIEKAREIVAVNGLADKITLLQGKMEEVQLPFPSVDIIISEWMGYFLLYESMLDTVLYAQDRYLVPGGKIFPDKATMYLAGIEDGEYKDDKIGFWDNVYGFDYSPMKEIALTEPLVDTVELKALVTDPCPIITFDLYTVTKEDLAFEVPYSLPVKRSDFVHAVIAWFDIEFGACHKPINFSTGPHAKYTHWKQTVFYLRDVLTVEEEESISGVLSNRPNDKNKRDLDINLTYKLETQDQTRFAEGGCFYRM
In short: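 Enzyme was GST-RmtA fusion expressed in E. coli BL21 and glutathione-affinity purified (500 ng), preincubated with compound for 15 min at room temperature. Then 20 µg chicken erythrocyte core histones and 0.55 µCi [3H]AdoMet were added, 30 min at 30 °C. Stopped with 25% TCA, filtered, counted by liquid scintillation.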

[7] = target: Protein arginine N-methyltransferase 1 (Homo sapiens) (UniProt Q99873); test: Inhibition of human recombinant PRMT1 assessed as histone H4 methylation at 50 uM
Protein arginine N-methyltransferase 1 (Homo sapiens), sequence (Q99873 whole entry, looked up): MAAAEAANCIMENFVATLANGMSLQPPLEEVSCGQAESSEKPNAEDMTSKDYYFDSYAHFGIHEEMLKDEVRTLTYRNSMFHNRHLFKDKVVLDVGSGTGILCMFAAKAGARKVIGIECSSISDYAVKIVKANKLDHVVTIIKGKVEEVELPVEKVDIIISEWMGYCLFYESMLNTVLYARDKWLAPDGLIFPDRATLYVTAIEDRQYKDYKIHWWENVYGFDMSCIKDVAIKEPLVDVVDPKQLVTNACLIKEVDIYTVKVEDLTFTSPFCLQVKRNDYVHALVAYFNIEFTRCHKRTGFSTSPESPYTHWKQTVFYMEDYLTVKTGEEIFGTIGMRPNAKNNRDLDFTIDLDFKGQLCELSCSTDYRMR

[8] = target: Protein arginine N-methyltransferase 1 (Homo sapiens) (UniProt Q99873); test: Inhibition of human recombinant PRMT1 assessed as nuclear ribonucleoprotein Npl3p methylation at 100 uM
In short: (§3)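 Recombinant enzymes (0.2 µg) with substrate (0.5 µg: Npl3p for PRMT1, PABP1 for CARM1, histone H3 for SET7), 0.5 µM [3H]AdoMet and 100 µM compound in PBS pH 7.4 with 3.3% v/v DMSO, 90 min at 30 °C. Products separated by 10% SDS-PAGE, transferred to PVDF, detected by fluorography on film overnight.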

[9] = target: T1, Histone-arginine methyltransferase CARM1 (Homo sapiens) (UniProt Q86X55); test: Inhibition of human recombinant CARM1 assessed as poly(A) binding protein 1 methylation at 100 uM; in short: as §3
T1 sequence (whole entry): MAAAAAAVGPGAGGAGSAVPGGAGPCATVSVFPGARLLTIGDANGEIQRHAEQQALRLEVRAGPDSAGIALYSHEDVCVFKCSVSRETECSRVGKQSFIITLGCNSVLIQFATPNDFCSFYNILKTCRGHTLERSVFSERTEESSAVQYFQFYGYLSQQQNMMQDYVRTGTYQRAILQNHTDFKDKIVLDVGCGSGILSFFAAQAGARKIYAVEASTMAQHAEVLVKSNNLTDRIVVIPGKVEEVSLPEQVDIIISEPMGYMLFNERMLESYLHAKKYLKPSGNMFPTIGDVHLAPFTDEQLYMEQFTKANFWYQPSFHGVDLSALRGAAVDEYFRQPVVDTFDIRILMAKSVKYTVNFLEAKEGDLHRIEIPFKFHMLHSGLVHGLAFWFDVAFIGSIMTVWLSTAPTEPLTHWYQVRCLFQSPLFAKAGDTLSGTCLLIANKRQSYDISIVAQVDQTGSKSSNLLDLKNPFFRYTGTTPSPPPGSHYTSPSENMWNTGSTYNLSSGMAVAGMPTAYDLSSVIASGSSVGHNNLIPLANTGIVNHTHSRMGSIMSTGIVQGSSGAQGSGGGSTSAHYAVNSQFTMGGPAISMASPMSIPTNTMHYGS

[10] = target: T2, Histone-lysine N-methyltransferase SETD7 (Homo sapiens) (UniProt Q8WTS6); test: Inhibition of human recombinant SET7 assessed as histone H3 protein methylation at 100 uM; in short: as §3
T2 sequence (whole entry): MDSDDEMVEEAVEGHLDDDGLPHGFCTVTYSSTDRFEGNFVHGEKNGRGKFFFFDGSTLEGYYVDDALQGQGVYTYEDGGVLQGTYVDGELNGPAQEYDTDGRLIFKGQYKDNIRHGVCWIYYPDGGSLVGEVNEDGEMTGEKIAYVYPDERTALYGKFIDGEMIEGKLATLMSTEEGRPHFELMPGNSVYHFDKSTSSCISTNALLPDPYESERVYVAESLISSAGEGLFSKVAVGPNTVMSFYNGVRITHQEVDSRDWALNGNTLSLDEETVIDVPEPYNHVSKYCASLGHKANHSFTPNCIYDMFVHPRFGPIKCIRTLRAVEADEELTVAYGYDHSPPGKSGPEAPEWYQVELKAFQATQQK

U-937 [11] = test: Inhibition of histone H3K4 methylation in human U937 cells at 50 uM after 24 hrs; format: functional, cell-based
In short: (§4)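 U937 cells treated at 50 µM for 24 h. Histones extracted with Triton buffer, then 0.2 M HCl overnight at 4 °C. 3–10 µg run on 15% SDS-PAGE and immunoblotted with anti-monomethyl-H3K4, monomethyl-H4R3 or dimethyl-H3R17 (1:500, overnight 4 °C), ECL detection. Loading controls: total H4 (H3K4), Ponceau Red (Arg marks).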

U-937 [12] = test: Inhibition of histone H4R3 methylation in human U937 cells at 50 uM after 24 hrs; format: functional, cell-based; in short: as §4
U-937 [13] = test: Inhibition of histone H3R17 methylation in human U937 cells at 50 uM after 24 hrs; format: functional, cell-based; in short: as §4
U-937 [14] = test: Inhibition of human p300/CBP in U937 cells at 50 uM assessed as histone H3 acetylation; format: cell-based
In short: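 Source was U937 nuclear extract (10 µg per assay) as p300/CBP HAT, with histone H3 substrate and compound at 50 µM or DMSO control for 90 min. Acetyl-H3 detected by indirect ELISA, quantified against acetylated H3 peptide standard curves, […].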

[15] = target: T3, NAD-dependent protein deacetylase sirtuin-1 (Homo sapiens) (UniProt Q96EB6); test: Inhibition of human SIRT1 at 25 uM
T3 sequence (whole entry): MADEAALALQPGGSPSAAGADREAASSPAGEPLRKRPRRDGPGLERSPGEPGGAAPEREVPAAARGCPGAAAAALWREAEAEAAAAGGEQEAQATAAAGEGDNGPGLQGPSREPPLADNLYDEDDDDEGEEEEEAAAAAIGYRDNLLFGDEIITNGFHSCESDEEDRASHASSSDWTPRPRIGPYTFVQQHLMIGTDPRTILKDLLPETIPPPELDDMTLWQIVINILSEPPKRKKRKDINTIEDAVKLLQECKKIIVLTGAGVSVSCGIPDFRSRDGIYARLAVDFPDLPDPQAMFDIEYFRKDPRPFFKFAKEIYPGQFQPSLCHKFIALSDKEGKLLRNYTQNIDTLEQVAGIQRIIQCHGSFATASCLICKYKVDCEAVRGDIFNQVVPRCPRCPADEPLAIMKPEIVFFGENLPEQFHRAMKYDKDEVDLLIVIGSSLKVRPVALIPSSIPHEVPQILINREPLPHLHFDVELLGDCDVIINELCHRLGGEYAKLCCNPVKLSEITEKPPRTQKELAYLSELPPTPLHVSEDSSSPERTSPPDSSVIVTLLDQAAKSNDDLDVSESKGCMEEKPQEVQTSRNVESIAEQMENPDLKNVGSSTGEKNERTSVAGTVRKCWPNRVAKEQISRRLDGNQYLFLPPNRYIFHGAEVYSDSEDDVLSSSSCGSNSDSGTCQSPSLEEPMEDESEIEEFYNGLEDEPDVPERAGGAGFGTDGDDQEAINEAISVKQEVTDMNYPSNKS
In short: (§5)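 Fluorescent two-stage assay. SIRT1 (1 U/well) or SIRT2 (5 U/well) with Fluor de Lys-SIRT1/2 substrate, NAD+ and compound at 25 µM, 37 °C for 2 h. Developer II containing nicotinamide then stopped the reaction and generated signal, read at ex 360/em 460 nm.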

[16] = target: T4, NAD-dependent protein deacetylase sirtuin-2 (Homo sapiens) (UniProt Q8IXJ6); test: Inhibition of human SIRT2 at 25 uM; in short: as §5
T4 sequence (whole entry): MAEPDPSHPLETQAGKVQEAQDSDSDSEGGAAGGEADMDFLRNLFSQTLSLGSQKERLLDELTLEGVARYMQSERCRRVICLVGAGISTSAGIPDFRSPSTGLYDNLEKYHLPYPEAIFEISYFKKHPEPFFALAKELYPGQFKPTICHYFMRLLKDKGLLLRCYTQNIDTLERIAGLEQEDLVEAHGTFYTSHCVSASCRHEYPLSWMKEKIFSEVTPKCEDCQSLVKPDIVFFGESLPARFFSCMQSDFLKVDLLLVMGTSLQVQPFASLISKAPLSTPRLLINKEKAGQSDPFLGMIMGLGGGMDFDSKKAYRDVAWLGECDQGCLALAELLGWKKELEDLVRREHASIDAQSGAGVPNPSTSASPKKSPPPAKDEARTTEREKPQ

IC50 (RmtA) | inhibition [7] | Activity [8] | Activity [9] | Activity [10] | inhibition [15] | inhibition [16] | Structure (SMILES) | Activity (U-937 [1]) | Activity (U-937 [2]) | Activity (U-937 [3]) | Activity (U-937 [4]) | Activity (U-937 [5]) | Activity (U-937 [6]) | Activity (U-937 [11]) | Activity (U-937 [12]) | Activity (U-937 [13]) | inhibition (U-937 [14])
 |  |  |  |  |  |  | COc1cc(/C=C/C(=O)CC(=O)/C=C/c2ccc(O)c(OC)c2)ccc1O [CURCUMIN] | inactive | 8.5% | 25.3% | 25% |  |  |  |  |  | 
10 µM | 60% | Active | Active | Active | 73% | 48% | O=C(/C=C/c1cc(Br)c(O)c(Br)c1)c1cccc(C(=O)/C=C/c2cc(Br)c(O)c(Br)c2)c1 |  | 42.6% |  |  | Active | 38.8% | Active | Active | Active | 83%
